Measured values from ChEMBL document CHEMBL4732238, “Synthesis, biological evaluation, and structure-activity relationships of new tubulin polymerization inhibitors based on 5-amino-1,2,4-triazole scaffold” (Bioorg Med Chem Lett, 2021).

Tests used:
PC-3 = test: Antiproliferative activity against human PC-3 cells assessed as cell growth inhibition at 100 uM by MTT assay relative to control; format: functional; conditions: read-out: GI
In short: (§1)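 Five human lines (MCF-7, HeLa, A549, PC-3, Panc-1) exposed to a single 100 μM concentration. Viability read by MTT. Results expressed as […] versus untreated control cells.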

A549 = test: Antiproliferative activity against human A549 cells assessed as cell growth inhibition at 100 uM by MTT assay relative to control; format: functional; conditions: read-out: GI; in short: as §1
PANC-1 [1] = test: Antiproliferative activity against human PANC-1 cells assessed as cell growth inhibition at 100 uM by MTT assay relative to control; format: functional; conditions: read-out: GI; in short: as §1
HeLa [2] = test: Antiproliferative activity against human HeLa cells assessed as cell growth inhibition at 100 uM by MTT assay relative to control; format: functional; conditions: read-out: GI; in short: as §1
MCF7 [3] = test: Antiproliferative activity against human MCF7 cells assessed as cell growth inhibition at 100 uM by MTT assay relative to control; format: functional; conditions: read-out: GI; in short: as §1
K562 = test: Antiproliferative activity against human K562 cells assessed as cell growth inhibition by MTT assay; format: functional, cell-based
HeLa [4] = test: Antiproliferative activity against human HeLa cells assessed as cell growth inhibition by MTT assay; format: functional, cell-based
In short: (§2)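 MTT antiproliferation readout. […] Mean ± SD from three independent experiments.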

MCF7 [5] = test: Antiproliferative activity against human MCF7 cells assessed as cell growth inhibition by MTT assay; format: functional, cell-based; in short: as §2
PANC-1 [6] = test: Antiproliferative activity against human PANC-1 cells assessed as cell growth inhibition by MTT assay; format: functional, cell-based; in short: as §2
Tubulin (Homo sapiens) = Tubulin (Homo sapiens) (UniProt P68371+Q9H4B7+P0DPH7+P68366+Q13509+Q71U36+P04350+Q3ZCM7+P07437+P68363+Q9BQE3+Q6PEY2+Q13885+Q9BVA1+Q9BUF5); test: Inhibition of tubulin (unknown origin) polymerization at 10 uM measured every 1 min over 20 mins by fluorescence assay relative to control; format: protein-complex assay
In short: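 Tubulin in reaction buffer incubated at 37 °C with test agent at final 10 μM; control 1% DMSO. Polymerization followed at 340 nm, read every minute over 20 min. Run three times.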

HeLa [7] = test: Cell cycle arrest in human HeLa cells assessed as accumulation at S phase at 20 uM measured after 48 hrs by propidium iodide staining based flow cytometry (reference value: 30.73 %); format: functional
HeLa [8] = test: Cell cycle arrest in human HeLa cells assessed as accumulation at G1/G0 phase at 20 uM measured after 48 hrs by propidium iodide staining based flow cytometry (reference value: 54.82 %); format: functional
HeLa [9] = test: Cell cycle arrest in human HeLa cells assessed as accumulation at G1/G0 phase at 10 uM measured after 48 hrs by propidium iodide staining based flow cytometry (reference value: 54.82 %); format: functional
HeLa [10] = test: Cell cycle arrest in human HeLa cells assessed as accumulation at G2/M phase at 10 uM measured after 48 hrs by propidium iodide staining based flow cytometry (reference value: 14.45 %); format: functional
HeLa [11] = test: Cell cycle arrest in human HeLa cells assessed as accumulation at G2/M phase at 20 uM measured after 48 hrs by propidium iodide staining based flow cytometry (reference value: 14.45 %); format: functional
HeLa [12] = test: Cell cycle arrest in human HeLa cells assessed as accumulation at S phase at 40 uM measured after 48 hrs by propidium iodide staining based flow cytometry (reference value: 30.73 %); format: functional
HeLa [13] = test: Cell cycle arrest in human HeLa cells assessed as accumulation at G1/G0 phase at 40 uM measured after 48 hrs by propidium iodide staining based flow cytometry (reference value: 54.82 %); format: functional
HeLa [14] = test: Cell cycle arrest in human HeLa cells assessed as accumulation at G2/M phase at 40 uM measured after 48 hrs by propidium iodide staining based flow cytometry (reference value: 14.45 %); format: functional
HeLa [15] = test: Cell cycle arrest in human HeLa cells assessed as accumulation at S phase at 10 uM measured after 48 hrs by propidium iodide staining based flow cytometry (reference value: 30.73 %); format: functional

Row | Structure (SMILES) | inhibition of growth at 100 µM (PC-3) [%] | inhibition of growth at 100 µM (A549) [%] | inhibition of growth at 100 µM (PANC-1 [1]) [%] | inhibition of growth at 100 µM (HeLa [2]) [%] | inhibition of growth at 100 µM (MCF7 [3]) [%] | further results
1 | COc1cc(-c2nc(N)n(Cc3ccc(Cl)cc3)n2)cc(OC)c1OC | 48 | 38 | 39 | 55 | 49 | 
2 | COc1ccc(/C=C\c2cc(OC)c(OC)c(OC)c2)cc1O [COMBRETASTATIN A4] |  |  |  |  |  | IC50 (K562): 0.61 µM; IC50 (HeLa [4]): 0.0047 µM; IC50 (MCF7 [5]): 0.17 µM
3 | COc1cc(-c2nc(N)n(CC(=O)c3ccccc3)n2)cc(OC)c1OC |  | 15 | 4 | 42 | 30 | 
4 | COc1cc(-c2nc(N)n(CC(=O)Nc3ccc(Cl)cc3)n2)cc(OC)c1OC | 14 | 22 | 12 | 30 | 37 | 
5 | COc1cc(-c2nc(N)n(CC(=O)c3ccc(F)cc3)n2)cc(OC)c1OC | 18 | 13 |  | 9 | 27 | 
6 | COc1cc(-c2nc(N)n(CC(=O)Nc3ccc(C(C)C)cc3)n2)cc(OC)c1OC | 37 |  | 22 | 45 | 8 | 
7 | COc1cc(-c2nc(N)n(CC(=O)Nc3cccc(C)c3)n2)cc(OC)c1OC | 50 | 34 | 10 | 18 | 23 | 
8 | COc1cc(-c2nc(N)n(CC(=O)c3cccc(Br)c3)n2)cc(OC)c1OC |  | 35 | 51 | 66 | 59 | IC50 (K562): > 100 µM; IC50 (HeLa [4]): 58.2 µM; IC50 (PANC-1 [6]): 79.6 µM; IC50 (MCF7 [5]): 68.4 µM
9 | COc1cc(-c2nc(N)n(Cc3ccc(C)cc3)n2)cc(OC)c1OC | 39 | 34 | 53 | 76 | 55 | inhibition (Tubulin (Homo sapiens)): 25%; IC50 (K562): 17.1 µM; IC50 (HeLa [4]): 46.9 µM; IC50 (PANC-1 [6]): 61.5 µM; IC50 (MCF7 [5]): 73.8 µM
10 | COc1cc(-c2nc(N)n(CC(=O)c3ccc(Br)cc3)n2)cc(OC)c1OC | 38 | 12 | 6 | 41 | 27 | 
11 | COc1cc(-c2nc(N)n(CC(=O)c3ccc(C)cc3)n2)cc(OC)c1OC | 35 |  | 17 | 70 | 53 | inhibition (Tubulin (Homo sapiens)): 42%; IC50 (K562): 33 µM; IC50 (HeLa [4]): 54 µM; IC50 (PANC-1 [6]): > 100 µM; IC50 (MCF7 [5]): 53 µM
12 | COc1cccc(C(=O)Cn2nc(-c3cc(OC)c(OC)c(OC)c3)nc2N)c1 | 37 | 20 |  | 27 | 30 | 
13 | COc1cc(-c2nc(N)n(Cc3cc(OC(F)(F)F)cc(OC(F)(F)F)c3)n2)cc(OC)c1OC | 36 | 6 | 71 | 73 | 55 | IC50 (K562): 31.5 µM; IC50 (HeLa [4]): 53.1 µM; IC50 (PANC-1 [6]): 73 µM; IC50 (MCF7 [5]): > 100 µM
14 | CCCc1ccc(NC(=O)Cn2nc(-c3cc(OC)c(OC)c(OC)c3)nc2N)cc1 | 61 | 37 | 91 | 75 | 70 | inhibition (Tubulin (Homo sapiens)): 14%; IC50 (K562): 41.1 µM; IC50 (HeLa [4]): 56.1 µM; IC50 (PANC-1 [6]): 20 µM; IC50 (MCF7 [5]): 44.7 µM
15 | COc1cc(-c2nc(N)n(Cc3ccccc3F)n2)cc(OC)c1OC | 35 | 24 | 5 | 33 | 33 | 
16 | COc1cc(-c2nc(N)n(CC(=O)Nc3c(C)cc(C)cc3C)n2)cc(OC)c1OC | 50 | 16 | 32 | 49 | 34 | 
17 | COc1cc(-c2nc(N)n(CC(=O)Nc3ccc(C(C)(C)C)cc3)n2)cc(OC)c1OC | 70 | 93 | 93 | 95 | 93 | inhibition (Tubulin (Homo sapiens)): 48%; IC50 (K562): 9.23 µM; Activity (HeLa [7]): 28.35%; Activity (HeLa [8]): 56.06%; Activity (HeLa [9]): 54.33%; IC50 (HeLa [4]): 18.9 µM; Activity (HeLa [10]): 14.7%; IC50 (PANC-1 [6]): 35.1 µM; Activity (HeLa [11]): 15.59%; Activity (HeLa [12]): 18.6%; Activity (HeLa [13]): 52.66%; IC50 (MCF7 [5]): 35.6 µM; Activity (HeLa [14]): 28.74%; Activity (HeLa [15]): 30.96%
18 | COc1cc(-c2nc(N)n(Cc3ccc([N+](=O)[O-])cc3)n2)cc(OC)c1OC | 21 | 13 | 53 | 58 | 52 | IC50 (K562): > 100 µM; IC50 (HeLa [4]): 57.2 µM; IC50 (PANC-1 [6]): > 100 µM; IC50 (MCF7 [5]): 82.1 µM
19 | COc1cc(-c2nc(N)n(CC(=O)c3ccc(Cl)cc3)n2)cc(OC)c1OC | 26 | 26 | 6 | 38 |  | 
20 | COc1cccc(NC(=O)Cn2nc(-c3cc(OC)c(OC)c(OC)c3)nc2N)c1 | 6 |  |  | 39 |  | 
21 | COc1ccc(NC(=O)Cn2nc(-c3cc(OC)c(OC)c(OC)c3)nc2N)cc1 | 33 | 9 |  | 30 | 50 | 
22 | COc1cc(-c2nc(N)n(CC(=O)Nc3ccc(C)cc3)n2)cc(OC)c1OC | 31 |  | 5 | 35 |  | 
23 | COc1cc(-c2nc(N)n(CC(=O)Nc3ccc(N(C)C)cc3)n2)cc(OC)c1OC |  | 7 |  | 29 | 14 | 
24 | COc1cc(-c2nc(N)n(CC(=O)Nc3ccc(C)cc3F)n2)cc(OC)c1OC | 25 | 12 | 22 | 32 | 21 | 
25 | COc1cc(-c2nc(N)n(CC(=O)c3ccc(F)c(F)c3)n2)cc(OC)c1OC | 28 | 14 | 52 | 31 | 48 | 
26 | COc1cc(-c2nc(N)n(Cc3cccc(C#N)c3)n2)cc(OC)c1OC |  | 30 | 6 | 28 | 43 | 
27 | COc1cc(-c2nc(N)n(Cc3ccc(F)cc3)n2)cc(OC)c1OC | 41 | 42 | 7 | 28 | 34 | 
28 | COc1cc(-c2nc(N)n(CC(=O)Nc3ccc(C)c(C)c3)n2)cc(OC)c1OC |  | 29 | 32 | 20 | 32 | 
29 | COc1ccc(NC(=O)Cn2nc(-c3cc(OC)c(OC)c(OC)c3)nc2N)cc1OC | 42 | 22 | 14 | 41 | 12 | 
30 | CCc1ccc(NC(=O)Cn2nc(-c3cc(OC)c(OC)c(OC)c3)nc2N)cc1 | 40 | 27 |  | 12 | 31 | 
